Assay [1] has as its target full-length (FL) PRT1 wild-type (WT), PROTEOLYSIS1 of Arabidopsis thaliana (Arabidopsis thaliana) (UniProt Q8LBL5). Description: ITC.
For assay [2], the target named is RING2 domain of PRT1, wild type (Arabidopsis thaliana). Kind of assay: SEC-MALS. In general terms: Size exclusion chromatography separates by hydrodynamic size, large species first.
Assay [3] concerns the target T1, FL PRT1^WT (Arabidopsis thaliana, UniProt Q8LBL5).
T1 sequence (Q8LBL5 1-410): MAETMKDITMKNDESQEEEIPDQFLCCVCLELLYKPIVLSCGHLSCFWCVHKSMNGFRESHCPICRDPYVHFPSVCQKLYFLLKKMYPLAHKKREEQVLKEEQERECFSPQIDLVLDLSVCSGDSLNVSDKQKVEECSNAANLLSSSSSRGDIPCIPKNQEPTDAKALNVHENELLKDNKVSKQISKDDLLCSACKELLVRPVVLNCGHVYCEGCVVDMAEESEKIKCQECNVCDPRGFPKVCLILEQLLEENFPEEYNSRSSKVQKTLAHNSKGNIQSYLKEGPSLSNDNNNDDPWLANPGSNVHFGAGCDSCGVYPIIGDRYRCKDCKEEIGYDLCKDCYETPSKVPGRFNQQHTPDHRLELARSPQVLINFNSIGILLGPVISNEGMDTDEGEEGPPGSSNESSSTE
Kind of assay: ITC binding of N-degron peptides to full-length PRT1 wild-type. The procedure, abridged:
(§1)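 Full-length PRT1 (wild type or point mutant) was expressed in E. coli BL21(DE3) with ZnSO4 and purified by Ni-NTA, TEV cleavage of the His6 tag and size exclusion into ITC buffer (50 mM Tris-HCl pH 7.5, 150 mM NaCl, 1 mM TCEP). Protein was at 45~55 μM and synthetic N-degron peptide at ~550 μM in the same buffer, with 19 injections at 25 °C. Data were fitted to a one-site model, with at least three runs.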

The target in assay [4] is T2, FL PRT1^Y317A/I333A (Arabidopsis thaliana, UniProt Q8LBL5, I333A/Y317A).
T2 sequence (Q8LBL5 1-410 Y317A/I333A): T1 sequence (Q8LBL5 1-410) with Y317A, I333A
Description: ITC binding of N-degron peptide to full-length PRT1 Y317A/I333A double mutant. The following applies: 25 °C, ITC buffer pH 7.5, FL PRT1 Y317A/I333A double mutation. The procedure, abridged: as §1

Assay [5] addresses T3, PRT1^ZZ (Arabidopsis thaliana, UniProt Q8LBL5).
T3 sequence (Q8LBL5 308-365): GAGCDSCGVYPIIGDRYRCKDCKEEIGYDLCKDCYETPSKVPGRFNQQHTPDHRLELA
Kind of assay: ITC binding of N-degron peptide to the ZZ domain of PRT1. The procedure, abridged:
(§2)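 The PRT1 truncation was expressed in E. coli as a bRIP-tag fusion and purified by Ni-NTA, Blue affinity chromatography and size exclusion into ITC buffer (50 mM Tris-HCl pH 7.5, 150 mM NaCl, 1 mM TCEP). Protein was at 45~55 μM and synthetic N-degron peptide at ~550 μM in the same buffer, with 19 injections at 25 °C. Data were fitted to a one-site model, with at least three runs.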

The target of assay [6] is T4, ZZ domain-deleted RING domains (RING1 + RING2) of PRT1 (Arabidopsis thaliana, UniProt Q8LBL5).
T4 sequence (Q8LBL5 1-273): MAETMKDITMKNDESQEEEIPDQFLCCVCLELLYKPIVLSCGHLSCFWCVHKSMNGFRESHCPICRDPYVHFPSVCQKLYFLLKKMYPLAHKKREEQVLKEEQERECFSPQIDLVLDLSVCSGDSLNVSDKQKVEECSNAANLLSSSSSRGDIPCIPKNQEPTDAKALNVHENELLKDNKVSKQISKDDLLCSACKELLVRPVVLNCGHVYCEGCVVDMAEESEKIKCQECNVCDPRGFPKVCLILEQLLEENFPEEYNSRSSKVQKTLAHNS
Kind of assay: ITC binding of N-degron peptide to ZZ domain-deleted PRT1. The following applies: 25 °C, ITC buffer pH 7.5, RIP-RING (1-273). The procedure, abridged:
as §2

Assay [7] deals with T5, FL PRT1^I333A (Arabidopsis thaliana, UniProt Q8LBL5, I333A).
T5 sequence (Q8LBL5 1-410 I333A): T1 sequence (Q8LBL5 1-410) with I333A
Kind of assay: ITC binding of N-degron peptides to full-length PRT1 I333A mutant. As to conditions: 25 °C, ITC buffer pH 7.5, one-site model. The procedure, abridged: as §1

Assay [8] deals with T6, FL PRT1^Y317A (Arabidopsis thaliana, UniProt Q8LBL5, Y317A).
T6 sequence (Q8LBL5 1-410 Y317A): T1 sequence (Q8LBL5 1-410) with Y317A
Description: ITC binding of N-degron peptides to full-length PRT1 Y317A mutant. As to conditions: 25 °C, ITC buffer pH 7.5, one-site model. The procedure, abridged: as §1

Assay [9] addresses FL PRT1 I333A mutant (Arabidopsis thaliana) (UniProt Q8LBL5). Description: ITC. Background: In ITC the heat of successive injections is recorded.
Assay [10] concerns the target FL PRT1 Y317A mutant (Arabidopsis thaliana) (UniProt Q8LBL5). Description: ITC.

Numbering of substitutions follows the chain as printed. Peptide text beside a SMILES is read from it.

In turn, YAA peptide displayed a Kd in [1] of 23.3 µM. Regarding “RING2 domain of PRT1, wild type (domain or fragment)”, the stoichiometry N in assay [2] came to 2.

In assay [3], `C[C@H](NC(=O)[C@H](C)NC(=O)[C@@H](N)Cc1ccccc1)C(=O)O` [FAA] (H-Phe-Ala-Ala-OH) gave a dissociation constant Kd of 5.45 ± 0.212 µM. Take `NCCCC[C@H](NC(=O)[C@@H](N)Cc1ccc(O)cc1)C(=O)N[C@@H](Cc1ccccc1)C(=O)O` [YKF, Tyr-Lys-Phe] (H-Tyr-Lys-Phe-OH): the “dissociation constant (KD), binding affinity” value in assay [4] was “considerably low affinity”. The Kd in assay [5] is 10.1 µM. The “binding affinity (KD)” value in [6] is reported as “no binding affinity was detected”. Compound `C[C@H](NC(=O)[C@H](C)NC(=O)[C@@H](N)Cc1c[nH]c2ccccc12)C(=O)O` [WAA] (H-Trp-Ala-Ala-OH) had a Kd in assay [3] of 2.85 ± 0.164 µM.

Regarding `C[C@H](NC(=O)[C@H](CCCCN)NC(=O)[C@@H](N)Cc1ccc(O)cc1)C(=O)O` [YKA] (H-Tyr-Lys-Ala-OH), the “dissociation constant (KD), binding affinity” value in [7] and in assay [8] was “not bound” throughout. Tyr N-degron peptide (Tyr-Lys-Phe): the results for the Kd in assay [9] and in assay [10] were 13.7 µM and 41.3 µM, respectively.

In general, Kd refers to the free concentration of one partner at which half of the binding sites on the other are occupied at equilibrium, for simple one-to-one binding. High values mean a looser complex, low ones a tighter complex. What is called stoichiometry N is the number of molecules, sites or subunits per partner or assembly.

The record behind these values is paper PMC12370974 (Nature Communications, 2025).
